Laboratory results published in ChEMBL document CHEMBL1154676, “Synthetic mRNA splicing modulator compounds with in vivo antitumor activity” (J Med Chem, 2009).

Key:
U-251 = assay: Growth inhibition of human U251 cells by sulforhodamine B assay; format: functional
Mus musculus [1] = assay: Toxicity in NOD/SCID mouse assessed as weight loss at 5 to 50 mg/kg, iv and po for 5 days after 1 week; format: organism-based; design: dose 5-50 mg/kg, route oral; settings: in vivo, 168 h
[2] = Cytotoxicity against HFF/tert2 after 72 hrs by XTT assay; design: species or system Homo sapiens
Outline: (§1)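 Cells grown at 37 °C, 5% CO2; HFF in DMEM with 10% FBS, PrEC in prostate epithelial growth medium. Adherent lines seeded overnight, suspension lines same day; compounds diluted from DMSO stocks into media at various final concentrations, 72 h exposure. XTT reagent added 4 h, absorbance 490 nm (reference 690 nm). Growth as % of vehicle; IC50 from sigmoidal dose-response fit; mean ± SEM, three independent experiments.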

UO-31 = assay: Growth inhibition of human UO31 cells by sulforhodamine B assay; format: functional
SF-295 = assay: Growth inhibition of human SF295 cells by sulforhodamine B assay; format: functional
Mus musculus [3] = assay: Toxicity in NOD/SCID mouse assessed as total protein level at 5 to 50 mg/kg, […] for 5 days; format: organism-based; design: dose 5-50 mg/kg; settings: in vivo, po, 120 h
[4] = Cytotoxicity against human Rh41 cells after 72 hrs by XTT assay; format: functional, cell-based; settings: Rh41, 72 h; outline: as §1
Mus musculus [5] = assay: Toxicity in NOD/SCID mouse assessed as sodium level at 5 to 50 mg/kg, […] for 5 days; format: organism-based; design: dose 5-50 mg/kg; settings: in vivo, po, 120 h
[6] = Growth inhibition of human […] cells by sulforhodamine B assay; format: functional
Mus musculus [7] = assay: Toxicity in NOD/SCID mouse transplanted with human JeKo1 cells assessed as fatalities at 5 to 50 mg/kg, iv and po for 5 days; format: organism-based; design: dose 5-50 mg/kg, route oral; settings: in vivo, 120 h
MCF7 = assay: Growth inhibition of human MCF7 cells by sulforhodamine B assay; format: functional
SK-MEL-2 = assay: Growth inhibition of human SK-MEL-2 cells by sulforhodamine B assay; format: functional
JVM-2 = assay: Cytotoxicity against human JVM2 cells after 72 hrs by XTT assay; format: functional, cell-based; settings: JVM-2, 72 h; outline: as §1
NCI-H23 = assay: Growth inhibition of human NCI-H23 cells by sulforhodamine B assay; format: functional
[8] = Cytotoxicity against human NB1643 cells after 72 hrs by XTT assay; format: functional, cell-based; settings: NB-1643, 72 h; outline: as §1
Mus musculus [9] = assay: Toxicity in NOD/SCID mouse assessed as albumin level at 5 to 50 mg/kg, iv and po for 5 days; format: organism-based; design: dose 5-50 mg/kg, route oral; settings: in vivo, 120 h
MOLT-4 = assay: Cytotoxicity against human MOLT4 cells after 72 hrs by XTT assay; format: functional, cell-based; settings: MOLT-4, 72 h; outline: as §1
[10] = Growth inhibition of human MDA-MB-436 cells by sulforhodamine B assay; format: functional
M14 = assay: Growth inhibition of human M14 cells by sulforhodamine B assay; format: functional
OVCAR-8 = assay: Growth inhibition of human OVCAR8 cells by sulforhodamine B assay; format: functional
SF-268 = assay: Growth inhibition of human SF268 cells by sulforhodamine B assay; format: functional
T47D = assay: Growth inhibition of human T47D cells by sulforhodamine B assay; format: functional
786-0 = assay: Growth inhibition of human 786-0 cells by sulforhodamine B assay; format: functional
[11] = Cytotoxicity against human BT-14 cells after 72 hrs by XTT assay; format: functional, cell-based; settings: BT-14, 72 h; outline: as §1
CCRF-CEM = assay: Growth inhibition of human CCRF-CEM cells by sulforhodamine B assay; format: functional
DU-145 = assay: Growth inhibition of human DU145 cells by sulforhodamine B assay; format: functional
[12] = Antitumor activity against human JeKo1 cells transplanted in NOD/SCID mouse assessed as tumor volume treated iv for 5 days relative to control; format: functional, JeKo-1
Outline: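 Female NOD/SCID mice bearing JeKo-1 tumors transplanted day 1; IV dosing from day 4, daily for five days, at 5, 10, 25 or 50 mg/kg in 3.0% DMSO/6.5% Tween 80/5% glucose, 4 per group. Volume = (length × width²)/2, measured thrice weekly; T/C = median treated tumor volume ÷ median control volume.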

SNB-75 = assay: Growth inhibition of human SNB75 cells by sulforhodamine B assay; format: functional
UACC-62 = assay: Growth inhibition of human UACC62 cells by sulforhodamine B assay; format: functional
Mus musculus [13] = assay: Toxicity in NOD/SCID mouse assessed as leukopenia at 5 to 50 mg/kg, […] for 5 days; format: organism-based; design: dose 5-50 mg/kg; settings: in vivo, po, 120 h
IGROV-1 = assay: Growth inhibition of human IGROV1 cells by sulforhodamine B assay; format: functional
SNB-19 = assay: Growth inhibition of human SNB19 cells by sulforhodamine B assay; format: functional
MDA-MB-468 = assay: Growth inhibition of human MDA-MB-468 cells by sulforhodamine B assay; format: functional
MDA-MB-231 = assay: Growth inhibition of human MDA-MB-231 cells by sulforhodamine B assay; format: functional
Ramos = assay: Cytotoxicity against human Ramos cells after 72 hrs by XTT assay; format: functional, cell-based; outline: as §1
PC-3 = assay: Growth inhibition of human PC3 cells by sulforhodamine B assay; format: functional
[14] = Cytotoxicity against human SJ-GBM2 cells after 72 hrs by XTT assay; format: functional, cell-based; outline: as §1
A549 = assay: Growth inhibition of human A549 cells by sulforhodamine B assay; format: functional
[15] = read-out: Log10GI50 (converted)
[16] = read-out: Log10LC50 (converted)

SMILES: CC(/C=C/[C@@H]1C[C@]2(CO2)CC(C)(C)O1)=C\C[C@H]1CC[C@@H](NC(=O)/C=C\[C@H](C)OC(=O)C(C)C)CC1
- GI50 (U-251; [15]): 0.363 µM
- CC50 (U-251; [16]): > 100 µM
- TGI (U-251; read-out: Log10TGI (converted)): > 100 µM
- Activity (Mus musculus [1]): Non-toxic
- IC50 [2]: 9.69 µM
- GI50 (UO-31; [15]): 3.98 µM
- CC50 (UO-31; [16]): > 100 µM
- TGI (UO-31; read-out: Log10TGI (converted)): > 100 µM
- GI50 (SF-295; [15]): 0.339 µM
- CC50 (SF-295; [16]): > 100 µM
- TGI (SF-295; read-out: Log10TGI (converted)): 2.51 µM
- Activity (Mus musculus [3]): Non-toxic
- IC50 [4]: 0.55 µM
- Activity (Mus musculus [5]): Non-toxic
- GI50 [6, 15]: 0.427 µM
- CC50 [6, 16]: > 100 µM
- TGI ([6]; read-out: Log10TGI (converted)): 4.68 µM
- Activity (Mus musculus [7]): Non-toxic
- GI50 (MCF7; [15]): 0.0251 µM
- CC50 (MCF7; [16]): > 100 µM
- TGI (MCF7; read-out: Log10TGI (converted)): 13.8 µM
- GI50 (SK-MEL-2; [15]): 0.257 µM
- CC50 (SK-MEL-2; [16]): > 100 µM
- TGI (SK-MEL-2; read-out: Log10TGI (converted)): 3.55 µM
- IC50 (JVM-2): 0.19 µM
- GI50 (NCI-H23; [15]): 0.537 µM
- CC50 (NCI-H23; [16]): > 100 µM
- TGI (NCI-H23; read-out: Log10TGI (converted)): 33.9 µM
- IC50 [8]: 0.23 µM
- Activity (Mus musculus [9]): Non-toxic
- IC50 (MOLT-4): 0.08 µM
- GI50 [10, 15]: 0.229 µM
- CC50 [10, 16]: > 100 µM
- TGI ([10]; read-out: Log10TGI (converted)): 16.2 µM
- GI50 (M14; [15]): 0.229 µM
- CC50 (M14; [16]): > 100 µM
- TGI (M14; read-out: Log10TGI (converted)): 13.8 µM
- GI50 (OVCAR-8; [15]): 0.24 µM
- CC50 (OVCAR-8; [16]): > 100 µM
- TGI (OVCAR-8; read-out: Log10TGI (converted)): > 100 µM
- GI50 (SF-268; [15]): 0.263 µM
- CC50 (SF-268; [16]): > 100 µM
- TGI (SF-268; read-out: Log10TGI (converted)): > 100 µM
- GI50 (T47D; [15]): 0.389 µM
- CC50 (T47D; [16]): > 100 µM
- TGI (T47D; read-out: Log10TGI (converted)): 14.5 µM
- GI50 (786-0; [15]): 2.63 µM
- CC50 (786-0; [16]): > 100 µM
- TGI (786-0; read-out: Log10TGI (converted)): > 100 µM
- IC50 [11]: 1.34 µM
- GI50 (CCRF-CEM; [15]): 0.0479 µM
- CC50 (CCRF-CEM; [16]): > 100 µM
- TGI (CCRF-CEM; read-out: Log10TGI (converted)): > 100 µM
- GI50 (DU-145; [15]): 0.55 µM
- CC50 (DU-145; [16]): > 100 µM
- TGI (DU-145; read-out: Log10TGI (converted)): > 100 µM
- T/C [12]: <=42%
- GI50 (SNB-75; [15]): 5.37 µM
- CC50 (SNB-75; [16]): > 100 µM
- TGI (SNB-75; read-out: Log10TGI (converted)): > 100 µM
- GI50 (UACC-62; [15]): 0.513 µM
- CC50 (UACC-62; [16]): 46.8 µM
- TGI (UACC-62; read-out: Log10TGI (converted)): 4.68 µM
- Activity (Mus musculus [13]): Non-toxic
- GI50 (IGROV-1; [15]): 0.851 µM
- CC50 (IGROV-1; [16]): > 100 µM
- TGI (IGROV-1; read-out: Log10TGI (converted)): > 100 µM
- GI50 (SNB-19; [15]): 2 µM
- CC50 (SNB-19; [16]): > 100 µM
- TGI (SNB-19; read-out: Log10TGI (converted)): > 100 µM
- GI50 (MDA-MB-468; [15]): 0.741 µM
- CC50 (MDA-MB-468; [16]): > 100 µM
- TGI (MDA-MB-468; read-out: Log10TGI (converted)): 39.8 µM
- GI50 (MDA-MB-231; [15]): 0.955 µM
- CC50 (MDA-MB-231; [16]): > 100 µM
- TGI (MDA-MB-231; read-out: Log10TGI (converted)): > 100 µM
- IC50 (Ramos): 0.08 µM
- GI50 (PC-3; [15]): 0.479 µM
- CC50 (PC-3; [16]): > 100 µM
- TGI (PC-3; read-out: Log10TGI (converted)): 38 µM
- IC50 [14]: 0.9 µM
- GI50 (A549; [15]): 0.912 µM
- CC50 (A549; [16]): > 100 µM
- TGI (A549; read-out: Log10TGI (converted)): > 100 µM
